High-throughput results from PubChem.
PGC1a acetyl up: raises PGC1a acetylation signal in U2OS cells | U2OS PGC1a acetylation AlphaScreen, overnight | activation, % at 15.6 µM | actives 0.21% (n = 350,000) | AID 651723;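 active means every replicate reaching activation of at least 50%, whatever the mean replicate activation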;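 further: hits raise the AlphaScreen acetylation signal above neutral controls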
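System: Flag-PGC1a/GCN5 U2OS cells | Quantity: 7000 cells/well | Times: Overnight compound treatment, 37 °C | Measured by: AlphaScreen proximity luminescence, anti-acetyl-lysine antibody | Dosing: One concentration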
Active calls of the source: *. Only a selection was taken, and hits are over-represented in it overall.

SMILES	PGC1a acetyl up
OC[C@H]1O[C@@H](n2cnc3c(NCc4ccco4)ncnc32)[C@H](O)[C@@H]1O	72*
CCOC(=O)c1ccc(N2C(=O)C=CC2=O)cc1	-46
COc1ccc(NC(=O)C(Cl)=C(Cl)Cl)cn1	101*
C[C@@H]1CN([C@@H](C)CO)C(=O)c2cc(C3=CCCC3)cnc2O[C@@H]1CN(C)C(=O)Nc1cccc(F)c1	131*
Cc1c(Cl)cccc1NS(=O)(=O)c1ccc2c(c1)C1C=CCC1C(c1ccc(C(=O)O)cc1)N2 (centres undefined)	-107
CCN(CC)CC#CCOC(c1ccccc1)c1ccccc1	-44
Cc1ccc(C(=O)N2CCN(c3ccc(NC(=S)NC(=O)c4cccs4)cc3)CC2)cc1	53*
CCn1c(COc2ccc(=O)n(-c3ccccc3)n2)nnc1SCc1ccc(C)cc1	-46
N#CC1=C(N)Oc2c(ccc3ccccc23)C1c1ccsc1 (centres undefined)	57*
Fc1cccc(CN2C[C@@H]3N[C@H](C2)C3c2ccc(-c3ccccc3)cc2)c1 (some centres undefined)	-97
Cc1cccc(N2CCN(CC3CCCCC3)CC2)c1C	-47
CCc1c(C(=O)NC2CCCCC2)[nH]c(C)c1C(C)=O	-93
CC(C)c1ccc(/C=N/n2nnnc2Nc2ccccc2)cc1	-46
OC(c1cc(C(F)(F)F)nc2c(C(F)(F)F)cccc12)C1CCCCN1 (centres undefined)	78*
CCCCn1c(=NC(=O)c2cccnc2)c(C(=O)OCC)cc2c(=O)n3ccccc3nc21	115*
COC(=O)Cn1ccc(-c2ccc(Cl)cc2)c(C#N)c1=O	-49
Cc1ccc(S(=O)(=O)CCSC(=N)N)cc1	67*
CN1CCN(CCP(=O)(c2ccccc2)c2ccccc2)CC1	-41
CCN(CC)CCOc1ccc(/C(=C(\Cl)c2ccccc2)c2ccccc2)cc1	80*
CC(=O)Nc1cccc(OCC(=O)Nc2ccccc2)c1	51*
O=C(CC(CC(=O)c1ccc(Br)cc1)c1cccnc1)c1ccc(Br)cc1	-50
O=C(CCl)Nc1ccc(N=Nc2ccccc2)cc1	101*
CCCCCCC(=O)Nc1ccc(C(=O)N/N=C/c2cccnc2)cc1	417*
CC(C)(C)C(=O)Nc1sc2c(c1-c1nc3ccccc3[nH]1)CCCC2	65*
O=C(Cc1cccs1)N/N=C/C(Br)=C/c1ccccc1	81*
SMILES	PGC1a acetyl up
COc1ccccc1C#Cc1ccc([C@H]2[C@H](C#N)N(C(=O)C3CCCC3)[C@H]2CO)cc1	-65
O=C1CCCc2ccccc2N1Cc1ccc(Cl)cc1Cl	-56
O=C(Cn1c2ccccc2c(=O)c2ccccc21)N/N=C/c1cc([N+](=O)[O-])ccc1N1CCCCCC1	53*
COc1ccc(-c2ccc(OC)cc2C(=O)O)cc1	70*
Cc1ccc(NC2=C([N+](=O)[O-])CS(=O)(=O)C2)cc1	218*
COc1ccc(OC)c(CN2CCN(C(=O)c3ccc(NS(=O)(=O)c4cccc([N+](=O)[O-])c4)cc3)CC2)c1	-40
CCCc1nc2c(=O)n(C)c(=O)nc-2n(C)n1	-75
COc1ccc(C(=O)Nc2cccc(NC(=O)c3ccc(OC)c(OC)c3)n2)cc1OC	-61
Cc1cc(/C=C2\C(=N)N3N=C(C(C)C)SC3=NC2=O)c(C)n1Cc1ccccc1	-49
Nc1nc(Nc2ccccc2)nc2ccccc12	52*
O=C(OCc1nc2ccsc2c(=O)[nH]1)c1cccc(S(=O)(=O)N2CCOCC2)c1	-42
Cc1ccc(NC2=C(Cl)C(=O)c3ccccc3C2=O)cc1	-53
O=C(Nc1ccccc1N1CCOCC1)C1(c2ccc(Cl)cc2)CCC1	-41
COc1ccc(CCNC(=O)COc2ccc(S(=O)(=O)N3CCCC3)cc2)cc1	-48
Cc1ccccc1NCC(=O)N/N=C/C(Br)=C/c1ccccc1	150*
Cc1c(Nc2cc(Cl)c3nonc3c2[N+](=O)[O-])c(=O)n(-c2ccccc2)n1C	-40
COCC(=O)Nc1ccc2c(c1)OC[C@@H](C)N(CCc1ccccc1)C[C@H](C)[C@H](OC)CN(C)C2=O	-46
C[C@H](CO)N1C[C@H](C)[C@H](CN(C)C(=O)C2CCCCC2)Oc2cc(-c3ccccc3)ccc2S1(=O)=O	63*
COc1cccc(CN2C[C@@H]3N[C@H](C2)C3c2ccc(-c3ccccc3OC)cc2)c1 (some centres undefined)	58*
CCOC(=O)C1CCN(C2=NC(=O)/C(=C/c3ccc(O)cc3)S2)CC1	-41
CCCSc1nnc(Sc2nnnn2-c2ccccc2)s1	84*
c1cncc(CNc2ncnc3ccc(-c4ccoc4)cc23)c1	-55
CC[C@H](C)C1OC(=O)[C@@H](C)[C@@H](CC)NC(=O)[C@H](C)N(C)C(=O)C(C)(C)C(=O)C(C)NC(=O)[C@H](Cc2ccc(OC)cc2)N(C)C(=O)[C@H](C(C)C)N(C)C(=O)CNC(=O)[C@H](CC(C)C)N(C)C(=O)CNC1=O (some centres undefined)	-74
CC(c1n[nH]c(=S)n1Cc1ccccc1)N(C)C (centres undefined)	-50
O=C(CCCc1nc(-c2ccccc2Cl)no1)NCc1cccnc1	98*
SMILES	PGC1a acetyl up
CCCc1cc(=O)oc2cc(C)cc(O)c12	-43
Cc1nn(C)c(C)c1N1C(=O)c2cccc3c(Br)ccc(c23)C1=O	-78
C=C1C(=O)OC2C1CCC(C)=C1C(=O)C3OC3(C)C12 (centres undefined)	82*
CCN(CC)c1ccc(C(=C2C=CC(=[N+](CC)CC)C=C2)c2ccc(N(CC)CC)cc2)cc1	-83
N#CC1(NC(=O)Cn2ncc(Cl)c(Cl)c2=O)CCCCC1	98*
COc1ccccc1-c1ccc([C@@H]2[C@H](CO)N(C(C)=O)C23CN(C(C)=O)C3)cc1	-58
Cc1ccc(C(=O)N2CCN(c3ncccn3)CC2)cc1	-80
CCn1c(C)c(C)c2cc(C(=O)NCCN3CCOCC3)ccc21	-46
O=C(OCc1cnc(Cl)s1)c1cccs1	-94
C[C@H](CO)N1C[C@H](C)[C@@H](CN(C)Cc2ccccc2F)Oc2ncc(Br)cc2C1=O	-64
Nc1ccccc1Oc1ncc(C(F)(F)F)cc1Cl	-46
CC(C)NC(=O)N(C)C[C@H]1OCCCC[C@@H](C)Oc2ccc(NC(=O)Nc3ccc(C(F)(F)F)cc3)cc2C(=O)N([C@H](C)CO)C[C@@H]1C	-50
O=C(C[C@@H]1CC[C@@H]2[C@H](COC[C@@H](O)CN2S(=O)(=O)c2ccc(Cl)cc2)O1)N[C@@H]1CCN(Cc2ccccc2)C1	-48
Cc1noc(C)c1NC(=O)N[C@H]1C=C[C@H](CC(=O)NCc2ccc(Cl)c(Cl)c2)O[C@H]1CO	-49
O=S(=O)(N[C@@H]1CC[C@@H](CCNS(=O)(=O)c2ccccc2Cl)O[C@H]1CO)c1ccccc1	-62
CC(C)c1nc2sc3c(NCc4ccco4)ncnc3c2c2c1COC(C)(C)C2	-59
Cc1ccccc1Cn1cnc2c(nnn2Cc2ccc(F)cc2)c1=O	-48
Cc1ccc(S(=O)(=O)N2CCN(S(=O)(=O)c3ccc(C)cc3)C2c2ccccc2)cc1	110*
